# Measurements collected from several papers.
# Compare with care: the assays were run in different laboratories.
# NTSR1: Neurotensin receptor type 1 (NTSR1, Homo sapiens, UniProt P30989)
# BTK: Tyrosine-protein kinase BTK (BTK, Homo sapiens, UniProt Q06187)
# MMP14: Matrix metalloproteinase-14 (MMP14, Homo sapiens, UniProt P50281)
# Kir1 channel protein: Kir1 channel protein (Aedes aegypti, UniProt L0EQS9)
# ABHD6: Monoacylglycerol lipase ABHD6 (ABHD6, Homo sapiens, UniProt Q9BV23)
# PDE11A: Dual 3',5'-cyclic-AMP and -GMP phosphodiesterase 11A (PDE11A, Homo sapiens, UniProt Q9HCR9)
Structure (SMILES),target,assay,conditions,IC50 [µM]
Cc1cc(O)cc(C)c1C[C@H](NC(=O)[C@@H]1CCCN1C(=O)[C@H](CCCNC(=N)N)NC(=O)[C@H](CCCNC(=N)N)N(C)C(=O)CNC(=O)[C@@H](CO)NC(=O)CNC(=O)[C@H](Cc1cn(CCNC(=O)[C@H](CCCNC(=N)N)NC(=O)[C@H](CC(C)C)NC(=O)C2OC2C(=O)O)nn1)NC(=O)CN1CCN(CC(=O)O)CCN(CC(=O)O)CCN(CC(=O)O)CC1)C(=O)N[C@H](C(=O)N[C@@H](CC(C)C)C(=O)O)C(C)(C)C (mixture of isomers),NTSR1,"ligand displacement, radioligand",,0.073
COc1cc2c(NC3CCN(C)CC3)nc(N3CCCN(C)CC3)nc2cc1OCCCN(C)C,"Lysine-specific demethylase 4E (KDM4E, Homo sapiens, UniProt B2RXH2)","enzyme activity, inhibitor",,> 57
N#CN1C[C@H](n2nc(-c3ccc(Oc4ccc(Cl)cn4)cc3)c(C(N)=O)c2N)CCC12CC2,BTK,"enzyme activity, inhibitor",,0.0005 to 0.004
CCNC(=O)c1nc(-c2ccc3[nH]c(-c4nc(C)no4)cc3c2)c(C)[nH]1,MMP14,"enzyme activity, inhibitor",,> 20
O=S(=O)(c1ccc(F)cc1)N1CCN(c2cccc(NCc3ccncc3)c2)CC1,Kir1 channel protein,"ion flux, inhibitor",,4 to 9
O=c1c(O)c(-c2ccc(O)c(O)c2)oc2cc(O)cc(O)c12,"Cytochrome P450 2E1 (CYP2E1, Homo sapiens, UniProt P05181)","enzyme activity, inhibitor, HPLC",,104
O=[N+]([O-])c1ccc(N2CCN(S(=O)(=O)c3ccc(F)cc3)CC2)cc1NCc1cccnc1,Kir1 channel protein,"ion flux, inhibitor",,0.47
Cc1noc(-c2cc3cc(-c4nc(C(=O)NCc5ccc(=O)[nH]c5)[nH]c4C)ccc3[nH]2)n1,MMP14,"enzyme activity, inhibitor",,> 24
O=C(O)c1cc2ccccc2c(Cc2c(O)c(C(=O)O)cc3ccccc23)c1O,"DNA polymerase eta (POLH, Homo sapiens, UniProt Q9Y253)","enzyme activity, inhibitor",,79
O=C1Nc2cc(Oc3ccc4c(c3)NC(=O)C4=O)ccc2C1=O,"Protein-glutamine gamma-glutamyltransferase (TGM2, Homo sapiens, UniProt P21980)","enzyme activity, inhibitor",,30 to 40
O=C(Oc1nsnc1N1CCOCC1)N1CCCCC1,ABHD6,"enzyme activity, inhibitor, fluorescence",lysate,0.085
O=[N+]([O-])c1ccc(N2CCN(S(=O)(=O)c3ccc(Cl)cc3)CC2)cc1NCc1ccco1,Kir1 channel protein,"ion flux, inhibitor",,0.84
Cc1cc(Cc2cc(C)cc(C(C)(C)C)c2O)c(O)c(C(C)(C)C)c1,"Sarcoplasmic/endoplasmic reticulum calcium ATPase 1 (ATP2A1, Oryctolagus cuniculus, UniProt P04191)","ATPase activity, inhibitor, absorbance",pH 7.3,3.6
COc1ccc(F)cc1C(=O)NCc1ccc(-c2nn([C@@H](C)C(F)(F)F)c(N)c2C(N)=O)cc1,BTK,"phosphorylation in cells, inhibitor, western blot",,0.0042
COc1ccc2c(Oc3ccc4c(C(=O)Nc5ccccc5N)cccc4c3)ccnc2c1,BTK,"enzyme activity, inhibitor",,> 0.5
O=[N+]([O-])c1ccc(N2CCN(S(=O)(=O)c3ccc(Cl)cc3)CC2)cc1NCc1cccnc1,Kir1 channel protein,"ion flux, inhibitor",,1.47
O=C(Oc1nsnc1N1CCc2ccccc2C1)N1CCCCC1,ABHD6,"enzyme activity, inhibitor, fluorescence",lysate,0.46
COc1cc(C[C@H]2C(=O)OC[C@@H]2Cc2ccc(OC)c(OC)c2)ccc1O,PDE11A,"enzyme activity, inhibitor",,> 20
Cc1noc(-c2cc3cc(-c4nc(C(N)=O)[nH]c4C)ccc3[nH]2)n1,MMP14,"enzyme activity, inhibitor",,> 28
CC[C@H](C)[C@H](NC(C)=O)C(=O)N[C@@H](CCC(=O)O)C(=O)N[C@H](C(=O)N[C@H](C=O)CC(=O)O)[C@@H](C)O,"Caspase-4 (Casp4, Mus musculus, UniProt P70343)","enzyme activity, inhibitor",,0.086
Cc1cc(O)cc(C)c1C[C@H](NC(=O)[C@@H]1CCCN1C(=O)[C@H](CCCNC(=N)N)NC(=O)[C@H](CCCNC(=N)N)N(C)C(=O)CNC(=O)[C@@H](CO)NC(=O)CNC(=O)[C@H](Cc1cn(CCNC(=O)[C@H](CC(C)C)NC(=O)[C@H](CC(C)C)NC(=O)C2OC2C(=O)O)nn1)NC(=O)CN1CCN(CC(=O)O)CCN(CC(=O)O)CCN(CC(=O)O)CC1)C(=O)N[C@H](C(=O)N[C@@H](CC(C)C)C(=O)O)C(C)(C)C (mixture of isomers),NTSR1,"ligand displacement, radioligand",,0.045
Cn1cc(-c2cc3cc(-c4cc(C(=O)NCc5ccc(C(=O)O)cc5)nn4C)ccc3[nH]2)cn1,MMP14,"enzyme activity, inhibitor",,> 20
C=CC(=O)Nc1cc(Nc2nccc(Nc3cc(Cl)c(F)cc3C(C)(C)O)n2)c(OC)cc1N1CC[C@@H](N(C)C)C1,BTK,"enzyme activity, inhibitor",with preincubation,0.213
CSc1ccc(/C=C2/C(C)=C(CC(=O)O)c3cc(F)ccc32)cc1,PDE11A,"enzyme activity, inhibitor",,> 100
O=C(Nc1cccnc1)N1CCC(Cc2cccc(Oc3ccc(C(F)(F)F)cn3)c2)CC1,"Arylacetamide deacetylase (Homo sapiens, UniProt P22760)","enzyme activity, inhibitor",,> 10
Cn1nc(C(=O)NCc2ccc(C(=O)O)cc2)cc1-c1ccc2[nH]c(-c3cncnc3)cc2c1,MMP14,"enzyme activity, inhibitor",,> 20
CC(C)=CCCC(C)=CCn1cc(CC(P(=O)(O)O)P(=O)(O)O)nn1,"Protein farnesyltransferase (Rattus norvegicus, UniProt Q02293+Q04631)","enzyme activity, inhibitor, HPLC",,500
O=[N+]([O-])c1ccc(N2CCN(S(=O)(=O)c3ccc(F)cc3)CC2)cc1NCc1ccccn1,Kir1 channel protein,"ion current, inhibitor, patch clamp",,0.0355
Cc1cnc(-c2ccc(-c3ccc(NC(=O)Nc4c(F)cc(F)cc4F)cc3F)c3c2C(=O)NC3)[nH]1,"Vascular endothelial growth factor receptor 1 (FLT1, Homo sapiens, UniProt P17948)","enzyme activity, inhibitor",,> 1
COc1ccc(F)cc1C(=O)NCc1ccc(-c2nn([C@@H](C)C(F)(F)F)c(N)c2C(N)=O)cc1,BTK,"phosphorylation in cells, inhibitor",,0.0039
N#Cc1ccc(N2CCN(S(=O)(=O)c3ccc(Cl)cc3)CC2)cc1NCc1ccncc1,Kir1 channel protein,"ion flux, inhibitor",,0.738
COc1ccc(-c2nsc(NC(=O)[C@@H]3C[C@H]3C)c2C)cc1,"Metabotropic glutamate receptor 8 (GRM8, Homo sapiens, UniProt O00222)","calcium signal, antagonist",,> 12.5
COc1ccc(CNc2c(CO)cnc3c(C4CC4)cc(C#N)cc23)cn1,PDE11A,"enzyme activity, inhibitor",,> 10
CN1CCN(c2ccc(Nc3ncc4cc(C#N)c(=O)n(C5CCCC5)c4n3)cc2)CC1,"Receptor tyrosine-protein kinase erbB-4 (ERBB4, Homo sapiens, UniProt Q15303)","enzyme activity, inhibitor",,3.09
O=S(=O)(c1ccc(Cl)cc1)N1CCN(c2ccnc(NCc3ccncc3)c2)CC1,Kir1 channel protein,"ion flux, inhibitor",,4 to 9
O=C(Nc1c[nH]nc1C(=O)NC1CCNCC1)c1cc(F)cc(F)c1,"Cyclin-dependent kinase 17 (CDK17, Homo sapiens, UniProt Q00537)","target engagement in cells, BRET",,1.9
O=[N+]([O-])c1ccc(N2CCN(S(=O)(=O)c3ccc(F)cc3)CC2)cc1NCc1ccncc1,Kir1 channel protein,"ion flux, inhibitor",,0.39
Cc1noc(-c2cc3cc(-c4nc(C(=O)NCc5ccccn5)[nH]c4C)ccc3[nH]2)n1,MMP14,"enzyme activity, inhibitor",,> 20
